Source: ChEMBL document CHEMBL4043304, “Synthesis and Evaluation of Hydrogen Peroxide Sensitive Prodrugs of Methotrexate and Aminopterin for the Treatment of Rheumatoid Arthritis” (J Med Chem, 2018)
Values after ≈ are worked out from the molar mass of the structure shown. Active and inactive are the calls of the source. The calls are words filed in the database; no cut-off is given here.

How the values were obtained:
[1] = Chemical stability in PBS/DMSO mixture at pH 7.4 after 24 hrs by RP-UPLC-UV method; format: physicochemical; settings: read-out: Stability
[2] = Metabolic stability in human plasma at 20 uM after 24 hrs by RP-UPLC-UV method; format: ADME, cell-free; settings: read-out: Stability
Method in brief: (§1)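 Reconstituted lyophilized human or mouse plasma mixed about 1:1 with PBS and pre-warmed to 37 °C. Compound added to 20 µM final. […] Procaine (human) and diltiazem (mouse) as controls.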

MCF7 [3] = assay: Cytotoxicity against human MCF7 cells assessed as decrease in cell viability preincubated with H2O2 for 24 hrs followed by cell addition measured after 48 hrs by MTS assay; format: functional, cell-based
Method in brief: (§2)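 Compound pre-activated at 125 µM with 1.25 mM H2O2 in DMSO:PBS 1:1, 24 h at 21 °C. Then added to MCF-7 or NCI-H460 cells (24 h attached) for 48 h. Final H2O2 <10 µM. MTS read at 490 nm. Triplicate. IC50 by non-linear regression.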

NCI-H460 [4] = assay: Cytotoxicity against human NCI-H460 cells assessed as decrease in cell viability preincubated with H2O2 for 24 hrs followed by cell addition measured after 48 hrs by MTS assay; format: functional, cell-based; method in brief: as §2
[5] = Half life in PBS/DMSO mixture at pH 7.4 by RP-UPLC-UV method; format: physicochemical
[6] = Prodrug activation in DMSO/PBS mixture assessed as formation of (S)-dimethyl 2-(4-((2,4-diaminopteridin-6-yl)methylamino)benzamido)pentanedioate at 50 uM measured within 2 hrs in presence of 0.5 mM H2O2 by RP-UPLC-MS method
Method in brief: (§3)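 50 µM prodrug in 30% DMSO/PBS pH 7.4 at 37 °C with diclofenac internal standard. Started with H2O2 at 0.5 mM final. Sampled 5 min to 4 h (some compounds to 48 h). RP-UPLC-UV at 306 nm. No-H2O2 control run in parallel. Triplicate.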

[7] = Prodrug activation in DMSO/PBS mixture assessed as formation of aminopterin at 50 uM after <3 hrs in presence of 0.5 mM H2O2 by RP-UPLC-MS method; method in brief: as §3
[8] = Prodrug activation in DMSO/PBS mixture assessed as formation of aminopterin at 50 uM measured within 2 hrs in presence of 0.5 mM H2O2 by RP-UPLC-MS method; method in brief: as §3
NCI-H460 [9] = assay: Cytotoxicity against human NCI-H460 cells assessed as decrease in cell viability after 48 hrs by MTS assay; format: functional, cell-based
Method in brief: (§4)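 MCF-7 (DMEM) or NCI-H460 (RPMI), 10% FBS, seeded at 10^4 or 7×10^3 cells/well respectively and attached for 24 h. Exposed to serial compound concentrations for 48 h, then MTS read at 490 nm. DMSO ≤0.4% matched controls. Triplicate. IC50 by non-linear regression.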

[10] = Prodrug activation in DMSO/PBS mixture assessed as formation of (S)-2-(4-(((2,4-diaminopteridin-6-yl)methyl)(4-hydroxybenzyl)amino)benzamido)pentanedioic acid at 50 uM measured within 2 hrs in presence of 0.5 mM H2O2 by RP-UPLC-MS method; method in brief: as §3
[11] = Half life in SIF by RP-UPLC-UV method; format: physicochemical
Method in brief: (§5)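 SGF or SIF (SIF adjusted to pH 7.5) dosed from a 10 mM DMSO stock. Incubated at 37 °C and sampled at 0, 1, 2, 4 and 24 h. Run in triplicate.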

[12] = Prodrug activation in DMSO/PBS mixture assessed as formation of aminopterin at 100 uM after 2 to 48 hrs in presence of 0.25 to 10 mM H2O2 […]
[13] = Half life in SGF by RP-UPLC-UV method; format: physicochemical; method in brief: as §5
Mus musculus [14] = assay: Antiarthritic activity in collagen-induced DBA/1J mouse arthritis model assessed as decrease in incidence of arthritis at 8.8 mg/kg, ip administered daily for 2 weeks starting on day 27 post first immunization measured thrice per week during compound dosing relative to control; format: functional, organism-based
Method in brief: (§6)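 Male DBA/1J mice (8–9 wk, n = 8/group). Arthritis induced by intradermal tail-base immunization with 100 µg chicken type-II collagen in CFA on day −1, with a 50 µg boost on day 21. Daily i.p. dosing in 2% DMSO/PBS for 14 days from day 27. Blinded scoring three times weekly, 0–15 per limb (max 60). Vehicle group as control. Mann-Whitney test.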

[15] = Metabolic stability in mouse plasma at 20 uM after 8 hrs by RP-UPLC-UV method; format: ADME, cell-free; settings: read-out: Stability; method in brief: as §1
Mus musculus [16] = assay: Antiarthritic activity in collagen-induced DBA/1J mouse arthritis model assessed as reduction of macroscopic score at 8.8 mg/kg, ip administered daily for 2 weeks starting on day 27 post first immunization measured thrice per week during compound dosing relative to control; format: functional, organism-based; method in brief: as §6
[17] = Kinetic solubility of the compound in DMSO/PBS mixture after 20 hrs by RP-UPLC-UV method; format: physicochemical
Method in brief: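 100 µM compound in 1% DMSO/PBS pH 7.4, shaken 20 h at 37 °C. Centrifuged to remove insoluble material; supernatant quantified by RP-UPLC-UV at 306 nm. Triplicate.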

Mus musculus [18] = assay: Toxicity in collagen-induced DBA/1J mouse arthritis model assessed as decrease in body weight at 8.8 mg/kg, ip administered daily for 2 weeks starting on day 27 post first immunization measured thrice per week during compound dosing; format: organism-based; settings: in vivo, 336 h
Method in brief: (§7)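 CIA in male DBA/1J mice (8–9 wk, n = 8/group) from chicken type-II collagen/CFA immunization (day −1, boost day 21). Daily i.p. dosing in 2% DMSO/PBS for 14 days starting day 27. Body weight recorded three times weekly as a general-health indicator, compared with vehicle. Data are mean ± SEM.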

[19] = Intrinsic clearance in CD1 mouse liver microsomes at 10 uM after 5 to 240 mins by RP-UPLC-UV method; format: ADME, microsome; settings: read-out: CLH
Method in brief: (§8)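 Pooled male liver microsomes (human, or CD-1 mouse) in PBS at 37 °C with 10 µM compound. Reaction started with NADPH. Aliquots taken 0–60 min (mouse also 120 and 240 min) and quenched with cold MeCN/diclofenac. Read by RP-UPLC-UV, ln[C] vs time, first order. No-NADPH control run; verapamil (human) or diphenhydramine (mouse) as reference.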

[20] = Intrinsic clearance in human liver microsomes at 10 uM after 5 to 60 mins by RP-UPLC-UV method; format: ADME, microsome; settings: read-out: CLH; method in brief: as §8
MCF7 [21] = assay: Cytotoxicity against human MCF7 cells assessed as decrease in cell viability after 48 hrs by MTS assay; format: functional, cell-based; method in brief: as §4
[22] = Half life in mouse plasma at 20 uM by RP-UPLC-UV method; format: ADME, cell-free; method in brief: as §1
[23] = Half life in human plasma at 20 uM by RP-UPLC-UV method; format: ADME, cell-free; method in brief: as §1
[24] = Prodrug activation in DMSO/PBS mixture assessed as formation of methotrexate at 100 uM after 24 hrs in presence of 0.25 to 10 mM H2O2 by RP-UPLC-MS method
Method in brief: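 Prodrug from 1 mM DMSO stock in PBS pH 7.4 with diclofenac internal standard. Started with H2O2 solutions of 10, 5, 1, 0.5 or 0.25 mM (stock concentrations). Incubated at 37 °C and sampled 5 min to 24 h (48 h for some). RP-UPLC-UV at 306 nm. PBS-only control run. Triplicate.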

Mus musculus [25] = assay: Toxicity in collagen-induced DBA/1J mouse arthritis model assessed as decrease in body weight at 9.7 mg/kg, ip administered daily for 2 weeks starting on day 27 post first immunization measured thrice per week during compound dosing; format: organism-based; settings: in vivo, 336 h; method in brief: as §7
Mus musculus [26] = assay: Antiarthritic activity in collagen-induced DBA/1J mouse arthritis model assessed as reduction of macroscopic score at 9.7 mg/kg, ip administered daily for 2 weeks starting on day 27 post first immunization measured thrice per week during compound dosing relative to control; format: functional, organism-based; method in brief: as §6
Mus musculus [27] = assay: Antiarthritic activity in collagen-induced DBA/1J mouse arthritis model assessed as decrease in incidence of arthritis at 9.7 mg/kg, ip administered daily for 2 weeks starting on day 27 post first immunization measured thrice per week during compound dosing relative to control; format: functional, organism-based; method in brief: as §6
[28] = Prodrug activation in DMSO/PBS mixture assessed as formation of methotrexate at 50 uM after <3 hrs in presence of 0.5 mM H2O2 by RP-UPLC-MS method; method in brief: as §3
[29] = Prodrug activation in DMSO/PBS mixture assessed as formation of Dimethyl (4-(((2,4-Diaminopteridin-6-yl)methyl)(methyl)amino)-benzoyl)-L-glutamate at 50 uM after <3 hrs in presence of 0.5 mM H2O2 by RP-UPLC-MS method; method in brief: as §3
Mus musculus [30] = assay: Toxicity in collagen-induced DBA/1J mouse arthritis model assessed as decrease in body weight at 6.8 mg/kg, ip administered daily for 2 weeks starting on day 27 post first immunization measured up to day 33; format: organism-based; settings: in vivo, 336 h
Method in brief: (§9)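 Male DBA/1J mice, 8–9 weeks. CIA induced by intradermal/subcutaneous tail-base immunization with 100 µg chicken type-II collagen in CFA on day -1, boosted with 50 µg on day 21. From day 27, i.p. dosing once daily for 14 days in 2% DMSO/PBS vehicle, n = 8 per group. Three times weekly, blinded limb scoring (0–15 per limb, max 60) and body weight. Reported as mean ± SEM; one-tailed Mann-Whitney test.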

Mus musculus [31] = assay: Antiarthritic activity in collagen-induced DBA/1J mouse arthritis model assessed as decrease in incidence of arthritis at 6.8 mg/kg, ip administered daily for 2 weeks starting on day 27 post first immunization measured thrice per week during compound dosing relative to control; format: functional, organism-based; method in brief: as §9
Mus musculus [32] = assay: Antiarthritic activity in collagen-induced DBA/1J mouse arthritis model assessed as reduction of macroscopic score at 6.8 mg/kg, ip administered daily for 2 weeks starting on day 27 post first immunization measured thrice per week during compound dosing relative to control; format: functional, organism-based; method in brief: as §9

## Nc1nc(N)c2nc(CN(Cc3ccc(B(O)O)cc3)c3ccc(C(=O)N[C@@H](CCC(=O)O)C(=O)O)cc3)cnc2n1
[1]
  remaining at 24 h: > 90%
[2]
  remaining at 24 h, 20 µM: 82%
MCF7 [3]
  Activity: Active
NCI-H460 [4]
  Activity: Active
[5]
  half-life: 577 h
[6]
  Drug metabolism: Metabolite not detected
[7]
  Drug metabolism: Metabolite detected
[8]
  Drug metabolism: Metabolite not detected
NCI-H460 [9]
  Activity: inactive
[10]
  Drug metabolism: Metabolite detected
[11]
  half-life: 866 h
[12]
  Drug metabolism: Metabolite detected
[13]
  half-life: 770 h
Mus musculus [14]
  Activity: Active
[15]
  remaining at 8 h, 20 µM: 91%
Mus musculus [16]
  Activity: Active
[17]; read-out: Kinetic_solubility
  solubility kinetic at 20 h: 83 µM (≈ 47.7 µg/mL)
Mus musculus [18]
  Activity: Non-Toxic
[19]
  microsomal CLint at 10 µM: 2.6 µL/min/mg
[20]
  microsomal CLint at 10 µM: 1.2 µL/min/mg
MCF7 [21]
  Activity: inactive
[22]
  half-life at 20 µM: 63 h
[23]
  half-life at 20 µM: 56 h

## CN(Cc1cnc2nc(N)nc(NC(=O)OCc3ccc(B(O)O)cc3)c2n1)c1ccc(C(=O)N[C@@H](CCC(=O)O)C(=O)O)cc1
[1]
  remaining at 24 h: > 90%
[2]
  remaining at 24 h, 20 µM: 70%
MCF7 [3]
  Activity: Active
NCI-H460 [4]
  Activity: Active
[5]
  half-life: 238 h
[24]
  Drug metabolism: Metabolite detected
NCI-H460 [9]
  Activity: inactive
[11]
  half-life: 239 h
Mus musculus [25]
  Activity: Non-Toxic
Mus musculus [26]
  Activity: Active
[13]
  half-life: 8 h
[15]
  remaining at 8 h, 20 µM: 62%
[17]; read-out: Kinetic_solubility
  solubility kinetic at 20 h: 87 µM (≈ 55 µg/mL)
[19]
  microsomal CLint at 10 µM: 6.4 µL/min/mg
Mus musculus [27]
  Activity: Active
[28]
  Drug metabolism: Metabolite detected
[20]
  microsomal CLint at 10 µM: 2.2 µL/min/mg
MCF7 [21]
  Activity: inactive
[22]
  half-life at 20 µM: 17 h
[23]
  half-life at 20 µM: 70 h

## COC(=O)CC[C@H](NC(=O)c1ccc(N(C)Cc2cnc3nc(N)nc(NC(=O)OCc4ccc(B(O)O)c(F)c4)c3n2)cc1)C(=O)OC
[29]
  Drug metabolism: > 95%
[17]
  solubility kinetic at 20 h: 4.6 µM (≈ 3.12 µg/mL)

## Nc1nc(N)c2nc(CNc3ccc(C(=O)N[C@@H](CCC(=O)O)C(=O)O)cc3)cnc2n1 [AMINOPTERIN]
Mus musculus [30]
  Activity: Toxic
NCI-H460 [9]
  Activity: Active
[17]; read-out: Kinetic_solubility
  solubility kinetic at 20 h: > 1000 µM
Mus musculus [31]
  Activity: Active
Mus musculus [32]
  Activity: Active
MCF7 [21]
  Activity: Active
